AC50 and caspase activation data for 23 molecules are collected here from PubChem BioAssay AID488897 (Broad Institute, 2010).

What is called AC50 is the midpoint of the concentration-response curve, whichever way the signal moves.

Records with an inconclusive call do not appear. Active and inactive are the calls of the source.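 The calls were made as follows: active = fitted half-maximal concentration for caspase signal rise at or below the highest valid tested dose; inconclusive = flat fit at 30 to 70% of control, or poor fit; inactive = the rest.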

Test [1] deals with MEF A1-2A-tBid cells, caspase 3/7 luminescence, 3 h. The test can be described thus: caspase activation in A1/tBid-expressing MEFs, dose response, A1 inhibitor project, cell-based, tBid as inducer, caspase 3/7 luminescence, dry powder (AID 488897). The gist of the method: (§1)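 Assay system: Mouse embryonic fibroblasts co-expressing A1-2A-tBid, primed by tBid | Input: 2500 cells per well | Medium: TSA added at seeding | Compound dosing: Dose-response series, pin-transferred | Times: 3 h compound at 37 °C, 1 h reagent at RT | Signal: Caspase-Glo 3/7 luminescence | Measure: Caspase-3/7 activation seen as rise in luminescence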

Test in test [2]: as above
Conditions: MEF A1-2A-tBid cells, caspase 3/7 luminescence, 3 h; at 150 µM (top of the series). The gist of the method:
as §1

On to `COc1ccc(N(C(=O)CCl)C(C(=O)NCCc2ccccc2)c2cccs2)cc1Cl` (stereo not drawn), for which, in test [1], the AC50 is > 150 µM (inactive).

For `C=C1[C@@H](C)[C@H]2[C@H](Cc3ccccc3)NC(=O)[C@]23OC(=O)/C=C\[C@H](O)CCC[C@@H](C)C/C=C/[C@H]3[C@@H]1O`, the AC50 in test [1] is 12.7 µM.

Turning to `CC(=O)N[C@H]1[C@H](O[C@H]2CC[C@@]3(C)C(CC[C@]4(C)C3CC=C3[C@@H]5CC(C)(C)CC[C@]5(C(=O)OC5OCC(O)C(O)C5O)C(O)C[C@]34C)C2(C)C)O[C@H](COC2OCC(O)C(OC3OCC(O)C(O)C3O)C2O)[C@@H](O[C@@H]2O[C@@H](C)[C@H](O)[C@@H](O)[C@H]2O[C@@H]2O[C@@H](C)[C@H](O)[C@@H](O)[C@H]2O)[C@@H]1O` (stereo partly drawn), the AC50 in test [1] is 12.2 µM.

For `Cc1cc(C(=O)CCl)c(C)n1CCc1ccc(Cl)cc1`, the AC50 in test [1] was 8.01 µM.

For `CCc1cc2c(=O)c(-c3cnn(-c4ccccc4)c3)c(C)oc2cc1OCC(=O)Nc1cccc(C)c1`, the AC50 in test [1] was > 100 µM (inactive).

Consider `C=C1[C@@H](C)[C@H]2[C@H](Cc3ccccc3)NC(=O)[C@]23[C@H](OC(C)=O)/C=C/[C@](C)(O)C(=O)[C@@H](C)C/C=C/[C@H]3[C@@H]1O`, for which, in test [2], the caspase activation was 0.731% (inactive).

For `COc1cc(/C=C(/C#N)c2nc3ccccc3[nH]2)ccc1OCC(=O)Nc1ccccc1C(C)C`, the caspase activation in test [2] was 1.39% (inactive).

Regarding `O=C(Oc1cccc(/C=N/Nc2nc(Nc3ccccc3)nc(N3CCOCC3)n2)c1)c1ccco1`, the concentration at half-maximal activity (AC50) in test [1] was 17.6 µM.

With `Cc1c(C=O)c(C=O)c(C)n1Cc1ccccc1`, the AC50 in test [1] was 6.11 µM.

`Cc1ccc(CS(=O)(=O)c2ncc(Cl)c(C(=O)Nc3nnc(C(C)C)s3)n2)cc1`: the AC50 in test [1] was > 46 µM (inactive).

Turning to `CC(C)(C)n1nc(-c2ccc(Cl)cc2)c2c(N)ncnc21`, the AC50 in test [1] was > 150 µM (inactive).

On to `CCc1nnc(NC(=O)c2nc(S(=O)(=O)Cc3ccccc3)ncc2Cl)s1`, for which the AC50 in test [1] is > 68 µM (inactive).

With `Cc1cccc(CS(=O)(=O)c2ncc(Cl)c(C(=O)Nc3nnc(C(C)C)s3)n2)c1`, in test [1], the AC50 was > 46 µM (inactive).

On to `O=C(CCl)N=c1sccn1Cc1ccccc1Cl`, for which the AC50 in test [1] was 1.93 µM.

As for `Cc1cccc(NC(=O)/C(C#N)=C/c2cn(CC(=O)NCc3ccco3)c3ccccc23)c1`, in test [1], the AC50 was 7.59 µM.

Take `CC(=O)OC(C)(C)/C=C/C(=O)[C@](C)(O)C1[C@H](O)C[C@@]2(C)C3CC=C4C(C[C@H](O)C(=O)C4(C)C)[C@]3(C)C(=O)C[C@]12C` (stereo partly drawn): the AC50 in test [1] was > 150 µM (inactive).

`Nc1nc(F)nc2c1ncn2[C@@H]1O[C@H](CO)[C@@H](O)[C@H]1O`: the half-maximal activity concentration (AC50) in test [1] is 2.35 µM.

Turning to `Cc1ccc(Sc2c([N+](=O)[O-])c(=O)n(C)c3ccccc23)cc1`, the AC50 in test [1] is 18.1 µM.

Take `Cn1c(=NC(=O)CCl)sc2ccccc21`: in test [1], the AC50 is 3.22 µM.

Regarding `CCOC(=O)CSC1=N/C(=C/c2ccc(-n3cncn3)cc2)C(=O)N1C(C)=O`, the AC50 in test [1] was 9.07 µM.

On to `COc1cccc(C(=O)C(C#N)=C(SC)SC)c1`, for which the AC50 in test [1] was 2.71 µM.

For the molecule `C/C1=C/C(=O)O[C@@H]2C[C@@H](CC[C@H](C)/C=C\CC1)O[C@@](O)(C1CSC(=O)N1)C2` (stereo partly drawn), the AC50 in test [1] was 0.695 µM.

In the case of `Cc1c(CCOC(=O)c2ccc(N3CCOCC3)c([N+](=O)[O-])c2)sc[n+]1CC#N`, in test [1], the AC50 is 16.7 µM.
